# Shown are actives, neighbours in structure and some others; about 3.4% of the full set was active somewhere.
# IMP-1 inhibitor – inhibitors of Pseudomonas aeruginosa IMP-1 metallo-beta-lactamase; purified IMP-1, nitrocefin hydrolysis, epi-absorbance fluorescence; inhibition, % at 5.6 µM; 0.45% of 290,000 active; AID 1556;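 active means inhibition above the mean plus 3 SD of all compounds in the same screening run, cut at about 4.5% in these data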;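 further: 0% = IMP-1 with DMSO and 100% = DMSO wells lacking enzyme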
#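 System: Purified recombinant IMP-1 metallo-beta-lactamase enzyme | Measured by: Fluorescence quenching readout, ex 480/em 530 nm | Replication: Singlicate | Incubation: 15 min preincubation plus 25 min reaction at 25 °C | Evaluation: Percent inhibition from optical density relative to buffer-blank wells | Benchmarks: DMSO with and without IMP-1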
# VIM-2 inhibitor – blocks Pseudomonas aeruginosa VIM-2 metallo-beta-lactamase | purified VIM-2, nitrocefin hydrolysis, epi-absorbance fluorescence | inhibition, % at 5.6 µM | 0.89% of 290,000 active | AID 1527;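 active means inhibition above the mean of all tested compounds plus 3 SD, cutoff set per screening run, cut at about 7.5% in these data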;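 further: red hydrolysis product quenches plate fluorescence so inhibitors raise well fluorescence; 0% = enzyme with DMSO and 100% = DMSO without enzyme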
# ANO1 block – mouse TMEM16A channel inhibition, primary screen | 1.2% of 310,000 active | normalized B-score (activity score, 25-100; higher = stronger inhibition) at 10 µM | HEK293 TMEM16A/YFP iodide influx fluorescence, ionomycin | AID 588511;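 active means ratio plate-corrected score three or more library SD toward inhibition, starting fluorescence score within five deviations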;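 further: score derived from kinetic fluorescence span divided by baseline fluorescence per well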
# CHT block – inhibitors of human choline transporter CHT; Q9GZV3; CHT-expressing cells, membrane potential dye, choline response; hits give low values; B-score at 10 µM; 0.86% of 310,000 active; AID 488975;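 active means B-score over 3 SD under the library average, and starting fluorescence ratio not unusually high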;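 further: choline stimulus applied at its EC90 after an EC20 pre-addition; B-score computed on integrated fluorescence ratio after choline addition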
# CHT allo act – human CHT allosteric activation; Q9GZV3; CHT-expressing cells, membrane potential dye, choline EC20; hits give high values; LV-AA mutant CHT in HEK293 cells; B-score at 10 µM; 0.49% of 310,000 active; AID 488977;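 active means initial fluorescence not abnormally high and integrated response B-score, plate-corrected, over 3 SD above library mean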
# ANO1 activ – activators or potentiators of mouse TMEM16A chloride channel; Q8BHY3; HEK293 TMEM16A/YFP-H148Q/I152L, iodide quench fluorescence; hits give low values; B-score at 10 µM; 0.3% of 340,000 active; AID 623877;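 active means fluorescence-ratio B-score plate-corrected deviation score at least 3 library SD below zero, with starting fluorescence score within 5 deviations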;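 further: channel opened by trigger with iodide after compound preincubation; score built on the fluorescence ratio of max minus min over baseline; more negative score means more quench and so TMEM16A activation or potentiation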
# Numbers without * were called inactive; i = inactive; x = no result given.
SMILES,IMP-1 inhibitor,VIM-2 inhibitor,ANO1 block,CHT block,CHT allo act,ANO1 activ
COc1ccc(-n2nnnc2SCC(=O)c2ccc(O)c(O)c2)cc1,-3.5,6.9,i,i,i,i
O=[N+]([O-])c1ccccc1/C=C/C=N/n1c(-c2ccco2)n[nH]c1=S,-2.1,9.8*,i,i,i,i
CCOC(=O)C(Cc1ccccc1)NC(C)=O (stereo unspecified),-2.3,-0.3,i,i,i,i
CC1(c2ccc(OC(F)F)cc2)NC(=O)N(/N=C/c2c(O)ccc3ccccc23)C1=O (stereo unspecified),-4.3,-0.2,i,i,i,-4.69*
CCCCC1CN2CCc3c([nH]c4ccccc34)C2(C)C1 (stereo unspecified),-2.1,-3.6,i,i,i,i
O=C(COC(=O)C1CCN(C(=O)c2ccc(Cl)cc2)CC1)Nc1ccccc1F,x,x,x,x,x,i
COc1ccccc1C(=O)Nc1ccnn1C1CCN(Cc2cc(C)c(C)cc2C)CC1,0.1,1.2,i,-5.27*,i,i
COc1cccc2c1cc1c(=O)n(CC(=O)NCCCN3CCCCC3)nc(C)n12,-2.2,9.2*,i,i,i,i
NC(CCCCc1ccccc1)c1cccc2ccccc12 (stereo unspecified),x,x,25*,i,10.5*,x
CCOc1ccc(-n2c(SCC(=O)Nc3ccc(CC)cc3)nc3n[nH]c(C)c3c2=N)cc1,-2.2,2.1,i,i,i,-6.44*
Cc1ccc(C)n1-c1ccc(N2CCOCC2)cc1,-4.0,-1.3,i,i,i,i
Cc1sc2cc3c(c(C(=O)c4ccccc4)[n+]2c1C)-c1cccc2cccc-3c12,-1.2,6.0,100*,i,i,x
CC(=O)Nc1ccc(Nc2cc(C)nc3ccccc23)cc1,x,x,i,i,i,i
CN1CC(=O)N(CC(=O)Nc2cccc3ccccc23)C1=O,x,x,x,x,x,i
O=C(CN(Cc1ccccc1)C(=O)CCl)c1cccc(Br)c1,x,x,i,i,i,i
COc1ccc(OCCC(=O)OCC(=O)NCCC2=CCCCC2)cc1,-2.1,-2.1,i,i,i,-34.2*
CCc1cc(C(=O)N2CCCC(C(=O)c3cccc4ccccc34)C2)n(C)n1 (stereo unspecified),-0.6,0.1,25*,i,i,i
COc1ccc(CN(C)C(=O)c2cc(S(=O)(=O)Nc3ccccc3F)ccc2C)c(OC)c1,4.8*,1.5,i,i,i,i
COC1=C(Nc2ccc(C)cc2)C(=O)c2ccccc2C1=O,-1.8,6.6,i,i,i,i
CCC(NC(=O)c1ccccc1NC(=O)c1ccccc1)C(=O)NNC(=O)c1cccnc1 (stereo unspecified),-2.8,-4.3,i,i,i,i
Cc1ccc(C(C)C)c(OCC(=O)NCC(c2cccs2)N2CCOCC2)c1 (stereo unspecified),x,x,100*,i,i,i
COc1ccccc1-c1cc(C(=O)N/N=C/c2sccc2C)c2ccccc2n1,-1.8,-0.3,i,i,i,i
COc1ccc(N2CCN(C(=O)C3CCCN3S(=O)(=O)c3cccc4nsnc34)CC2)cc1 (stereo unspecified),-1.7,-2.5,i,i,i,i
COc1ccc(-c2cc(C(=O)N3CCc4ccccc4C3)no2)cc1OC,-2.0,-2.7,i,i,i,-6.36*
Cc1cc2[nH]c3c4ccccc4nc(C)c3c2cc1C,x,x,x,x,x,i
SMILES,IMP-1 inhibitor,VIM-2 inhibitor,ANO1 block,CHT block,CHT allo act,ANO1 activ
CC(OC(=O)c1cc(=O)[nH]c2ccccc12)C(=O)NCc1ccccc1 (stereo unspecified),x,x,i,i,i,i
CC1CCC(NC(=O)Cn2c(=O)oc3cc(S(=O)(=O)N4CCCC4)ccc32)CC1 (stereo unspecified),4.9*,-4.0,i,i,i,i
COC(=O)C(C(=O)OC)C(C)C(C(=O)OC)C(=O)OC,2.4,-1.6,i,i,i,-17.8*
CC(C)Cc1nnc(NC(=O)CCC(=O)Nc2ccc(Cl)cc2)s1,-0.9,-4.3,i,i,i,i
CC(C)(C)NC(=O)C(=O)NNC(=O)c1cccc(F)c1,-3.6,-3.1,i,i,i,i
c1ccc(CC2CCN(C3=Nc4cccc5cccc3c45)CC2)cc1,-1.0,0.6,i,i,i,i
